The record followed here is ChEMBL document CHEMBL1132178, “5-Amino-1-(chloromethyl)-1,2-dihydro-3H-benz[e]indoles: relationships between structure and cytotoxicity for analogues bearing different DNA minor groove binding subunits” (J Med Chem, 1999).

pIC50: −log10 of the molar value.

One experiment relates to EMT6. Nature of the experiment: Tested for growth inhibition against EMT6 tumor cell line(murine mammary carcinoma). Type of experiment: functional, cell-based, Mus musculus. Summed up: (§1)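 Log-phase cultures seeded in 96-well plates (200 AA8, 300 UV4 or 50 EMT6 cells/well), drug added after 24 h. Aerobic 4 h exposure at 37 °C under 5% CO2, then washed and regrown 4 days. Cell density read by sulforhodamine B staining. IC50 is the concentration giving 50% growth inhibition versus same-plate controls; mean of 2–5 determinations ± SEM.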

The next experiment concerns SK-OV-3. Nature of the experiment: Tested for growth inhibition against SKOV3 tumor cell line(human ovarian). Type of experiment: functional, cell-based. A digest of the protocol:
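Log-phase cultures of 600 SKOV3 cells/well in 96-well plates, drug added after 24 h. Aerobic 4 h exposure at 37 °C under 5% CO2, then washed and regrown 5 days. Growth read by sulforhodamine B staining. IC50 is the concentration giving 50% inhibition relative to same-plate controls; average of 2–5 determinations ± SEM.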

For the next experiment, the system named is CHO-AA8. Nature of the experiment: Tested for growth inhibition against AA8 tumor cell line(chinese hamster ovary). Type of experiment: functional, cell-based, Cricetulus griseus. A digest of the protocol:
as §1

Another experiment relates to UV4. Nature of the experiment: The compound was tested for growth inhibition against UV4 tumor cell line(chinese hamster ovary). Type of experiment: functional, cell-based, Cricetulus griseus. A digest of the protocol:
as §1

The pIC50 is −log10 of the IC50, conventionally taken in molar units. Low values mean a large IC50, high ones a small IC50. Turning to `COc1cc2cc(C(=O)N3CC(CCl)c4c3cc(N)c3ccccc43)[nH]c2c(OC)c1OC` (single isomer, unassigned; (+)), the pIC50 in the experiment on EMT6 (emt6) is 9.89; with SK-OV-3 (sk-ov-3), 9.27; with CHO-AA8 (cho-aa8) it was 9.68; with UV4 (uv4), 9.85.
On to `COc1cccc(/C=C/C(=O)N2CC(CCl)c3c2cc(N)c2ccccc32)c1` (stereo unspecified), for which the pIC50 is 9.20 in the experiment on EMT6 (Mus musculus, EMT6); 9.17 in the experiment on SK-OV-3 (Homo sapiens, SK-OV-3); 9.43 in the experiment with CHO-AA8 (Cricetulus griseus, CHO-AA8); 9.38 in the experiment on UV4 (Cricetulus griseus, UV4).
For the compound `CN(C)CCOc1ccc(/C=C/C(=O)N2CC(CCl)c3c2cc(N)c2ccccc32)cc1` (stereo unspecified), the negative logarithm of the IC50 (pIC50) in the experiment on EMT6 (Mus musculus, EMT6) was 9.20; with SK-OV-3 (Homo sapiens, SK-OV-3), 8.72; with CHO-AA8 (Cricetulus griseus, CHO-AA8) it was 8.82; in the experiment on UV4 (Cricetulus griseus, UV4), 9.25.
In the same order, the values of `Nc1ccc2[nH]c(C(=O)N3CC(CCl)c4c3cc(N)c3ccccc43)cc2c1` (stereo unspecified) are 9.08, 8.52, 8.60 and 8.96.
In the same order, the values of `COc1cc(OCCN(C)C)c2[nH]c(C(=O)N3CC(CCl)c4c3cc(N)c3ccccc43)cc2c1` (stereo unspecified) are 8.72, 8.38, 8.43 and 8.72.
The like results for `CC(=O)Nc1cc(/C=C/C(=O)N2CC(CCl)c3c2cc(N)c2ccccc32)n(C)n1` (stereo unspecified) were, in that order, 8.31, 7.89, 7.97 and 8.27.
In the case of `CC(=O)Nc1cc(C(=O)Nc2cc(C(=O)N3CC(CCl)c4c3cc(N)c3ccccc43)nn2C)nn1C` (stereo unspecified), the pIC50 was 6.67 in the experiment on EMT6 (Mus musculus, EMT6); 7.31 in the experiment on SK-OV-3 (Homo sapiens, SK-OV-3); 6.43 with CHO-AA8 (Cricetulus griseus, CHO-AA8); 6.60 with UV4 (Cricetulus griseus, UV4).
In the same order, the values of `COc1ccc(/C=C/C(=O)N2CC(CCl)c3c2cc(N)c2ccccc32)cc1` (stereo unspecified) are 10.05, 9.62, 10.05 and 10.24.
`COc1ccc2[nH]c(C(=O)N3CC(CCl)c4c3cc(N)c3ccccc43)cc2c1` (stereo unspecified): the pIC50 in the experiment with EMT6 (Mus musculus, EMT6) was 9.01; with SK-OV-3 (Homo sapiens, SK-OV-3), 8.73; with CHO-AA8 (Cricetulus griseus, CHO-AA8), 8.89; with UV4 (Cricetulus griseus, UV4), 9.08.
The like results for `COc1cc2cc(C(=O)N3CC(CCl)c4c3cc(N)c3ccccc43)[nH]c2cc1OCCN(C)C` (stereo unspecified) were, in that order, 8.70, 8.28, 8.44 and 8.68.
In the same order, the values of `Nc1cc2c(c3ccccc13)C(CCl)CN2C(=O)c1cc2cc(NC(=O)c3cc4ccccc4o3)ccc2[nH]1` (stereo unspecified) are 8.89, 8.46, 8.70 and 8.82.
With `COc1cc2cc(C(=O)N3CC(CCl)c4c3cc(N)c3ccccc43)[nH]c2c(OC)c1OC` (single isomer, unassigned; (-)), the pIC50 in the experiment on EMT6 (emt6) is 8.15; in the experiment on SK-OV-3 (sk-ov-3), 8.10; in the experiment on CHO-AA8 (cho-aa8), 7.85; in the experiment with UV4 (uv4), 8.57.
Regarding `CCCC(=O)Nc1cc(/C=C/C(=O)N2CC(CCl)c3c2cc(N)c2ccccc32)n(C)c1` (stereo unspecified), the pIC50 in the experiment on EMT6 (Mus musculus, EMT6) is 8.23; with SK-OV-3 (Homo sapiens, SK-OV-3), 7.66; in the experiment on CHO-AA8 (Cricetulus griseus, CHO-AA8) it was 7.51; with UV4 (Cricetulus griseus, UV4), 7.80.
Regarding `COc1ccc2[nH]c(/C=C/C(=O)N3CC(CCl)c4c3cc(N)c3ccccc43)cc2c1` (stereo unspecified), the pIC50 with EMT6 (Mus musculus, EMT6) was 9.64; with SK-OV-3 (Homo sapiens, SK-OV-3), 9.32; with CHO-AA8 (Cricetulus griseus, CHO-AA8), 9.55; in the experiment with UV4 (Cricetulus griseus, UV4), 9.66.
In the same order, the values of `CC(=O)Nc1ccc2[nH]c(C(=O)N3CC(CCl)c4c3cc(N)c3ccccc43)cc2c1` (stereo unspecified) are 8.28, 7.76, 7.90 and 8.12.
In the same order, the values of `COc1cc2cc(C(=O)N3CC(COS(C)(=O)=O)c4c3cc(N)c3ccccc43)[nH]c2c(OC)c1OC` (stereo unspecified) are 9.40, 8.92, 9.32 and 9.34.
For `CC(=O)Nc1ccc(/C=C/C(=O)N2CC(CCl)c3c2cc(N)c2ccccc32)cc1` (stereo unspecified), the negative-log IC50 (pIC50) with EMT6 (Mus musculus, EMT6) is 8.92; with SK-OV-3 (Homo sapiens, SK-OV-3), 8.57; with CHO-AA8 (Cricetulus griseus, CHO-AA8), 8.59; in the experiment on UV4 (Cricetulus griseus, UV4) it was 8.85.
In the case of `CC(=O)Nc1cccc(/C=C/C(=O)N2CC(CCl)c3c2cc(N)c2ccccc32)c1` (stereo unspecified), the pIC50 with EMT6 (Mus musculus, EMT6) is 9.07; with SK-OV-3 (Homo sapiens, SK-OV-3) it was 8.82; in the experiment on CHO-AA8 (Cricetulus griseus, CHO-AA8), 8.57; in the experiment on UV4 (Cricetulus griseus, UV4), 8.82.
Turning to `CN(C)CCOc1ccc2[nH]c(C(=O)N3CC(CCl)c4c3cc(N)c3ccccc43)cc2c1` (stereo unspecified), the pIC50 in the experiment on EMT6 (Mus musculus, EMT6) is 8.89; with SK-OV-3 (Homo sapiens, SK-OV-3), 8.15; in the experiment with CHO-AA8 (Cricetulus griseus, CHO-AA8), 8.39; in the experiment on UV4 (Cricetulus griseus, UV4), 8.77.
